Compound activity from PubChem BioAssay.
The list is not random: actives were taken first. Their share in the collection is about 3.3%.
SIAE inh: human SIAE inhibition, primary screen; Q9HAT2; inhibition, % at 9.66 µM; SIAE FP-Rh probe binding, fluorescence polarization; 0.69% of 370,000 active; AID 1053197;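 active means inhibition above a cutoff: mean of compounds within the control limits plus 3 SD of those, cut at about 17% in these data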;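 further: 0% = plate median of compound wells and 100% = probe without SIAE protein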
rCAG binder-1: r(CAG) repeat RNA binding; TO-PRO-1 dye displacement fluorescence; inhibition, % at 3 µM; 1.3% of 370,000 active; AID 651821;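 active means inhibition above the plate cutoff, the mean of all test compounds on that plate plus 3 SD, cut at about 35% in these data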;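 further: 0% = DMSO alone and 100% = 100 µM mitoxantrone as full dye displacement; higher means more dye released from RNA so lower well fluorescence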
ABHD4 inh: inhibitors of mouse ABHD4 | inhibition, % at 8.92 µM | purified mABHD4, FP-Rh probe fluorescence polarization | 0.54% of 370,000 active | Q8VD66;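 active means inhibition exceeding the mean over every tested compound plus 3 SD, cut at about 30% in these data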;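 further: 0% = plate median of compound wells and 100% = S159A mutant with DMSO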
Target sequence (Q8VD66 whole entry, looked up): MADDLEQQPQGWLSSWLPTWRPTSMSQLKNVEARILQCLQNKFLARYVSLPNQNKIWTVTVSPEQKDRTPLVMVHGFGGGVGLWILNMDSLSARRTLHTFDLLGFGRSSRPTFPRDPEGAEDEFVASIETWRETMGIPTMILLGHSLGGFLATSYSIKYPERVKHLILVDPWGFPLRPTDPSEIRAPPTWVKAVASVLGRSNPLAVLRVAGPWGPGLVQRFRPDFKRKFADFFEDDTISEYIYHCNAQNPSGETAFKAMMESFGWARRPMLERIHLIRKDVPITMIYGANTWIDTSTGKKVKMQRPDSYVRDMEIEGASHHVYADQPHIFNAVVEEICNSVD
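System: mouse ABHD4 enzyme, wild type / Medium: HEPES pH 7.0, NaCl, Pluronic buffer / Reagent: FP-Rh activity-based fluorescent probe / Control set: S159A mutant high control, sample median low control / Detection: fluorescence polarization with parallel and perpendicular emission, 525/598 nm / Schedule: 45 min + 60 min at 25 °C / Compound dosing: 8.92 µM, single dose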
TCR-CD3 inh: inhibitors of human TCR-CD3 interaction; TAMRA-labeled TCR probe fluorescence, biochemical; 0.37% of 360,000 active; AID 651800; inhibition, % at 9.4 µM; in the data active means inhibition above about 19%;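 further: recombinant mutant TCR 2C K166C tagged with TAMRA read by polarization; 0% = receptor in buffer alone and 100% = receptor with positive control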
PRMT1 FP inh: PRMT1 (human) inhibition, primary screen; 1.3% of 370,000 active; recombinant PRMT1, activity-based probe fluorescence polarization; inhibition, % at 2.79 µM; AID 652257;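 active means inhibition above about 21% made by adding two undisclosed values, limit read from the data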
Target sequence (Q99873 whole entry, looked up): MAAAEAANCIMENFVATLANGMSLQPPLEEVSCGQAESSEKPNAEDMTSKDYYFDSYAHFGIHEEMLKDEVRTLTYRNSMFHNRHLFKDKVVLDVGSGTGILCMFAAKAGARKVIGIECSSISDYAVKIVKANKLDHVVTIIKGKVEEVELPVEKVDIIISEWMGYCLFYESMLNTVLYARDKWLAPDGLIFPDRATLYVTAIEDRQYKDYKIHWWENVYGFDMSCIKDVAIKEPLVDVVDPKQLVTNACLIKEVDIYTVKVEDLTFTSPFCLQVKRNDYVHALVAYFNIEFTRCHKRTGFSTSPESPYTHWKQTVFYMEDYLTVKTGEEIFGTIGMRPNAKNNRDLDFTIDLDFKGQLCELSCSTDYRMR
rCAG binder conf: r(CAG) RNA repeat binding, confirmation | 70% of 4,300 active | shares compounds with rCAG binder-1 | inhibition, % at 3 µM | AID 652065 | TO-PRO-1 dye displacement fluorescence;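 active means inhibition above a per-plate cutoff, the mean inhibition of sample wells plus 3 SD, cut at about 35% in these data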;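 further: loss of TO-PRO-1 fluorescence as compound displaces dye from 1x1 AA loop RNA; 0% = DMSO only wells and 100% = 100 µM mitoxantrone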
DNA CAG counter: DNA CAG dye complex inhibition counter-screen. shares compounds with rCAG binder-1. d(CAG) DNA oligo TO-PRO-1 dye displacement, fluorescence. inhibition, % at 3 µM. 94% of 4,300 active;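 active means inhibition above its plate's cutoff, the mean test-well inhibition plus 3 SD, cut at about 4.8% in these data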;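 further: 0% = DNA dye mix with DMSO and 100% = 100 µM mitoxantrone; hits displace the dye from DNA and so lower well fluorescence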
dCAG dye DR: disrupts DNA CAG TO-PRO-1 complex in dose response; IC50, µM; 20% of 250 active; DNA CAG/GTC duplex TO-PRO-1 dye displacement fluorescence; shares compounds with rCAG binder-1; in the data active means IC50 below about 10 µM
dCAG DNA bind: DNA CAG dye complex inhibition, late stage dose response | IC50, µM | shares compounds with rCAG binder-1 | d(CAG) DNA duplex TO-PRO-1 dye displacement, fluorescence | 80% of 30 active
rCAG binder-2: r(CAG) repeat RNA binding, TO-PRO-1 displacement; 100% of 30 active; shares compounds with rCAG binder-1; r(CAG) RNA TO-PRO-1 dye displacement, fluorescence; IC50, µM; AID 720651
The depositor's hits bear a star; i = inactive; . = no result given. Unless noted, how the calls were made is not given here.

SMILES | SIAE inh | rCAG binder-1 | ABHD4 inh | TCR-CD3 inh | PRMT1 FP inh | rCAG binder conf | DNA CAG counter | others
COC(=O)[C@]12C[C@H](CC(=O)NCCCN3CCCC3=O)C(=O)N(Cc3ccco3)C1=C[C@H](C1CCCC1)O[C@@H]2C | -1 | 2 | 3 | . | 3 | . | .
COC(=O)c1cc(C(C)c2ccccc2O)n2ccccc12 (stereo unspecified) | -6 | 2 | -21 | . | -5 | . | .
COCc1cc(=O)n2[nH]c(-c3ccco3)cc2n1 | -7 | 5 | 7 | -4 | 3 | . | .
Cc1cc(N2C(=O)C(O)=C(C(=O)c3cc4ccccc4o3)C2c2ccc(Cl)cc2)no1 (stereo unspecified) | -10 | 56* | -7 | -10 | 8 | 75* | 38*
CN(Cc1ccccc1)S(=O)(=O)c1cccc(C(=O)OCc2ccc(Oc3ccccc3)cc2)c1 | 6 | 2 | 8 | . | 6 | . | .
O=C(O)CCCN1C(=O)C2C3CC(C2C1=O)C1C(c2ccccc2)c2sc(=O)[nH]c2SC31 (stereo unspecified) | 6 | 8 | -2 | 3 | 12 | . | .
O=C(Nc1cc(S(=O)(=O)N2CCCCC2)ccc1Cl)c1ccccc1NS(=O)(=O)c1ccc(F)cc1 | -17 | 89* | -64 | 4 | -1 | 89* | 65*
Cc1ccc(-c2[nH]nc(N)c2N=Nc2cccc(Cl)c2C)cc1 | 4 | 42* | 10 | -1 | 1 | 23 | 12*
O=C(O)CSc1c2c(nc3cc(C(=O)Nc4cccc(C(F)(F)F)c4)ccc13)CCC2 | -46 | 72* | -56 | 1 | -6 | 57* | 21*
COc1ccc2c(c1)Cc1sc(NC(=O)c3ccco3)nc1-2 | -5 | 14 | 5 | -2 | 13 | . | .
CCOc1ccc(N2CC(C(=O)Nc3ccc(S(=O)(=O)Nc4nccs4)cc3)CC2=O)cc1 (stereo unspecified) | -4 | 49* | 10 | -1 | 3 | 34 | 12*
CCc1nnc(NS(=O)(=O)c2ccc(N/C=C/C(=O)c3ccc(OC)cc3)cc2)s1 | -11 | 59* | -23 | 5 | 16 | 65* | 29*
CC1(C)CC[C@]2(C(=O)O[C@@H]3OC(CO)[C@@H](O)[C@H](O)[C@H]3O)CC[C@]3(C)C(=CCC4[C@@]5(C)CC[C@H](O[C@@H]6OC(C(=O)O)[C@@H](O)[C@H](O)[C@H]6O)C(C)(C)C5CC[C@]43C)[C@@H]2C1 (stereo partly specified) | 1 | 46* | -3 | 0 | 3 | 45* | 12* | dCAG dye DR=>30
CN(C)c1ccc(C(CNC(=O)c2ccccc2F)c2c[nH]c3ccccc23)cc1 (stereo unspecified) | 0 | 9 | 2 | -3 | -3 | . | .
CCOc1ccc(-c2csc(NC(=O)CSCC(=O)O)n2)c2ccccc12 | -1 | 63* | -28 | 7 | 2 | 70* | 25* | dCAG dye DR=i;dCAG DNA bind=5.5*;rCAG binder-2=1.7*
CCOc1ccc(OCC(O)CNC2CCN(Cc3ccccc3)CC2)cc1 (stereo unspecified) | 3 | -2 | -2 | -9 | -4 | . | .
COc1ccccc1NC(=O)c1c[nH]c2ccccc12 | 4 | 1 | -3 | -6 | -3 | . | .
Cc1cc(NS(=O)(=O)c2ccc(NC(=S)NC(=O)c3ccc(Br)cc3)cc2)no1 | -4 | 57* | -6 | -2 | -1 | 47* | 16*
CC(C)C[C@H]1C(=O)N2CCC[C@H]2[C@]2(O)O[C@](NC(=O)C3C=C4c5cccc6[nH]c(Br)c(c56)C[C@H]4N(C)C3)(C(C)C)C(=O)N12 (stereo partly specified) | 12 | 10 | 25 | 3 | 15 | . | .
COc1ccc(NS(=O)(=O)c2cc([N+](=O)[O-])ccc2NN=Cc2ccccc2OCC(=O)O)cc1 | -7 | 85* | 6 | 7 | 0 | 88* | 63*
CC(C)COC(=O)N(C)C[C@H]1OCc2cnnn2CCCC(=O)N([C@H](C)CO)C[C@@H]1C | -1 | 0 | 5 | 1 | 0 | . | .
NC(=O)C1CCN(c2ccnc(Cl)n2)CC1 | -4 | . | 3 | . | 1 | . | .
Cc1ccc(C(=O)NN2C(=O)/C(=C/c3cn(C)c4ccccc34)SC2=S)cc1 | -1 | 0 | -1 | -3 | 7 | . | .
CCOC(=O)c1sc(N2C(=O)C(O)=C(C(=O)c3ccco3)C2c2ccco2)nc1C (stereo unspecified) | 6 | 31 | 18 | 3 | 9 | . | .
COc1ccc(NC(=O)Nc2nnc(-c3ccncc3)s2)cc1 | -1 | 42* | 3 | 4 | 2 | 18 | 8.9*
SMILES | SIAE inh | rCAG binder-1 | ABHD4 inh | TCR-CD3 inh | PRMT1 FP inh | rCAG binder conf | DNA CAG counter | others
Cc1cccc(C)c1-n1c(SCC(=O)Nc2ccc(C(=O)O)cc2)nnc1-c1cccc(S(=O)(=O)N(C)C)c1 | -5 | 38* | -26 | 7 | -3 | 29 | 4
Cc1noc(NS(=O)(=O)c2ccc(NC(=O)Nc3ccc(Cl)c(Cl)c3)cc2)c1C | -6 | 91* | -51 | 10 | -2 | 83* | 53*
Cc1nnc(SCC2=C(C(=O)O)N3C(=O)[C@@H](NC(=O)Cn4cnnn4)[C@H]3SC2)s1 | 0 | 3 | -1 | 1 | 16 | . | .
O=C(Nc1cccc([N+](=O)[O-])c1)c1cc2ccccc2cc1O | -5 | 39* | 7 | 5 | 1 | 37* | 16*
CC(C)(C)c1ccc(C(=O)NCCC(=O)Nc2ccc(S(=O)(=O)Nc3nccs3)cc2)cc1 | 2 | 57* | -1 | 7 | 0 | 54* | 20*
Cc1ccc(N(CC(=O)Nc2ccc(Br)c(C)c2)S(=O)(=O)c2c(C)[nH]c(=O)[nH]c2=O)cc1 | -16 | 47* | -21 | 0 | -6 | 67* | 23*
CCOc1cc(/C=C2\SC(=S)N(NS(=O)(=O)c3ccccc3)C2=O)ccc1O | -139 | 47* | -152 | -60 | -1 | 28 | 8.6*
COC(=O)c1c(NS(=O)(=O)Cc2ccccc2)sc2c1CCCC2 | 1 | 48* | 8 | -2 | -2 | 47* | 16*
CC(C)=CCc1c2c(c3occ(-c4ccc(O)cc4)c(=O)c3c1O)C=CC(C)(C)O2 | -12 | 36* | -17 | 2 | 1 | 31 | 13*
CCCCN1CCN(C(=O)C2CCCN(C(=O)c3ccc4c(c3)NC(=O)CS4)C2)CC1 (stereo unspecified) | 1 | 1 | 4 | . | -3 | . | .
COc1ccccc1/C(C)=N/Oc1cc(N)cc([N+](=O)[O-])c1 | 0 | 4 | 7 | -8 | 2 | . | .
CC1(C(=O)NS(=O)(=O)c2ccc(Cl)s2)CCN1C(=O)C1(c2ccc(Cl)cc2)CCC1 (stereo unspecified) | -2 | 62* | 6 | 2 | -3 | 59* | 21*
CCCC(=O)OC12CCCN(C1)/C(=C/c1cccc(Cl)c1)C2 (stereo unspecified) | -1 | -1 | -2 | . | 0 | . | .
CCCCCCCCN1C(=O)N2Cc3cc(OC)ccc3C2CS1(=O)=O (stereo unspecified) | 5 | 0 | -3 | . | 1 | . | .
O=C(O)CN1C(=O)/C(=C\c2cccc(OCc3ccccc3F)c2)SC1=S | 0 | 84* | -16 | 4 | -6 | 75* | 37*
Cc1cc(C)c(S(=O)(=O)Nc2nnc(C)s2)c(C)c1 | 1 | 7 | -6 | -6 | -1 | . | .
